This is an account of results in ChEMBL document CHEMBL4261655, “Matrix metalloproteinase-12 inhibitors: synthesis, structure-activity relationships and intestinal absorption of novel sugar-based biphenylsulfonamide carboxylates” (Bioorg Med Chem, 2018).

Broadly, the pIC50 is the IC50 on a negative log10 scale, so that one unit is a factor of ten. In general, solubility refers to the dissolved amount per volume that the medium holds. Low values mean a poorly soluble substance, high ones a readily soluble substance.

Series [1] addresses Macrophage metalloelastase (Homo sapiens, UniProt P39900). Kind of series: Inhibition of recombinant human MMP12 using Mca-Lys-Pro-Leu-Gly-Leu-Dap(Dnp)-Ala-Arg-NH2 as substrate preincubated for 3 hrs followed by substrate addition and measured every 10 secs for 15 mins by fluorescence assay. An outline of the steps:
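Inhibitor at seven concentrations, 3 h at 25 °C; 2 µM final substrate. Fluorescence read at ex 325/em 400 nm. Done in triplicate. IC50 fitted as vi/v0 = 1/(1+[I]/IC50).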

Series [2] addresses Matrix metalloproteinase-9 (Homo sapiens, UniProt P14780). Kind of series: Inhibition of recombinant human MMP9 using Mca-Lys-Pro-Leu-Gly-Leu-Dap(Dnp)-Ala-Arg-NH2 as substrate preincubated for 3 hrs followed by substrate addition and measured every 10 secs for 15 mins by fluorescence assay. An outline of the steps: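 Pro-enzyme activated just before use with 1 mM APMA for 1 h at 37 °C; 1.3 nM final enzyme. Inhibitor at seven concentrations, 3 h at 25 °C; 2 µM final substrate. Fluorescence read at ex 325/em 400 nm. Done in triplicate. IC50 fitted as vi/v0 = 1/(1+[I]/IC50).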

A short description of series [3]: Solubility in water. The series is classed as physicochemical.

pIC50: −log10 of the molar value. Some results are limits rather than exact numbers.

Macrophage metalloelastase, sequence (P39900 whole entry): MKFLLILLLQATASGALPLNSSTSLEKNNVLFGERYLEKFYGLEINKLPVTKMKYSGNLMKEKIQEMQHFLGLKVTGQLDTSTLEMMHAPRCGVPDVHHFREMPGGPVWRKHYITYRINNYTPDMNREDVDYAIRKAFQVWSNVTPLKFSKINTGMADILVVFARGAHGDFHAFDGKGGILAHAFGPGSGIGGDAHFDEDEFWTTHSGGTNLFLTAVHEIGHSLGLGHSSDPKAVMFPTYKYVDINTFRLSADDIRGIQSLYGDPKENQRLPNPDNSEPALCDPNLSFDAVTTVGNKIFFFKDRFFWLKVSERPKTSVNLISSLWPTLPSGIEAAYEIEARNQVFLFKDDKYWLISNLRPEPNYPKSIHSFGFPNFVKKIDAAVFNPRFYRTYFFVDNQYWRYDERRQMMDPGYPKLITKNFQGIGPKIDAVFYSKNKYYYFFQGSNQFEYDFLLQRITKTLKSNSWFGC
Matrix metalloproteinase-9, sequence (P14780 whole entry): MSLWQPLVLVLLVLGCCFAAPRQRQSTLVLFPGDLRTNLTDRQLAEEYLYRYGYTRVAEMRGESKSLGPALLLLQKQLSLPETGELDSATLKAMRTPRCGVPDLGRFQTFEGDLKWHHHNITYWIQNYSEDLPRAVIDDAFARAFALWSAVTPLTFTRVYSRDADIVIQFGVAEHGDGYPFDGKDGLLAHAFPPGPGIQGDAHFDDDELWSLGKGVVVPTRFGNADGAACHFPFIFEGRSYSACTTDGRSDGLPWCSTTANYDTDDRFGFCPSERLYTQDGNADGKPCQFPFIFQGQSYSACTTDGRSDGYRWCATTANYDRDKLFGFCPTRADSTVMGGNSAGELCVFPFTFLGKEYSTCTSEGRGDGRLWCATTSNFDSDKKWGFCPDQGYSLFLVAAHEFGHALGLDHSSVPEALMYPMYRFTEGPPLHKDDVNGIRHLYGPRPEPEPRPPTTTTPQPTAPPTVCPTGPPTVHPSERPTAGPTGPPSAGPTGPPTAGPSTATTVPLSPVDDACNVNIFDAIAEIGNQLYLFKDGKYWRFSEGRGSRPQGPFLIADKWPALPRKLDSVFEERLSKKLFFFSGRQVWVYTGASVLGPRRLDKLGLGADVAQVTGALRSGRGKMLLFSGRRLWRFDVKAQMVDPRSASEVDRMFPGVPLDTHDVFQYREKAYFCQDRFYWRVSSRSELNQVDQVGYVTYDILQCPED

`CC(=O)N[C@@H]1[C@@H](OC(C)=O)[C@H](OC(C)=O)[C@@H](COC(C)=O)O[C@H]1N([C@@H](C(=O)O)C(C)C)S(=O)(=O)c1ccc(-c2ccccc2)cc1`: the pIC50 in series [1] is 4.40. On to `CC(C)[C@H](C(=O)O)N([C@@H]1O[C@H](CO)[C@@H](O)[C@H](O)[C@H]1O)S(=O)(=O)c1ccc(-c2ccccc2)cc1`, for which the pIC50 in series [1] was 5.89; in series [2], below 4.30. For `CO[C@@H]1O[C@H](CNC(=S)NCCN([C@@H](C(=O)O)C(C)C)S(=O)(=O)c2ccc(-c3ccccc3)cc2)[C@@H](OC(C)=O)[C@H](OC(C)=O)[C@H]1OC(C)=O` the same measures were 7.70 and 7.49. With `CC(=O)OC[C@H]1O[C@@H](N([C@@H](C(=O)O)C(C)C)S(=O)(=O)c2ccc(-c3ccccc3)cc2)[C@H](OC(C)=O)[C@@H](OC(C)=O)[C@@H]1OC(C)=O`, the pIC50 in series [1] was 5.02.

`CC(=O)N[C@@H]1[C@@H](OC(C)=O)[C@H](OC(C)=O)[C@@H](COC(C)=O)O[C@H]1NC(=S)NCCN([C@@H](C(=O)O)C(C)C)S(=O)(=O)c1ccc(-c2ccccc2)cc1`: the results for the pIC50 in series [1] and in series [2] were 7.74 and 5.92, respectively.

For the compound `CO[C@@H]1O[C@H](CN([C@@H](C(=O)O)C(C)C)S(=O)(=O)c2ccc(-c3ccccc3)cc2)[C@@H](OC(C)=O)[C@H](OC(C)=O)[C@H]1OC(C)=O`, the results for the pIC50 in series [1] and in series [2] were 7.08 and 5.59, respectively. Regarding `CO[C@@H]1O[C@H](CN([C@@H](C(=O)O)C(C)C)S(=O)(=O)c2ccc(-c3ccccc3)cc2)[C@@H](OC(C)=O)[C@H](OC(C)=O)[C@H]1NC(C)=O`, the pIC50 in series [1] is 7.08; in series [2], 5.91. On the same counts, the results for `CC(C)[C@H](C(=O)O)N(CCNC(=S)N[C@@H]1O[C@H](CO)[C@@H](O)[C@H](O)[C@H]1O)S(=O)(=O)c1ccc(-c2ccccc2)cc1` are 7.01 and 5.95. For `CO[C@@H]1O[C@H](CNC(=S)NCCN([C@@H](C(=O)O)C(C)C)S(=O)(=O)c2ccc(-c3ccccc3)cc2)[C@@H](O)[C@H](O)[C@H]1O` the same measures were 7.19 and 6.28. On to `CC(=O)N[C@@H]1[C@@H](O)[C@H](O)[C@@H](CO)O[C@H]1N([C@@H](C(=O)O)C(C)C)S(=O)(=O)c1ccc(-c2ccccc2)cc1`, for which, in series [1], the pIC50 is 5.04. Regarding `CO[C@@H]1O[C@H](CN([C@@H](C(=O)O)C(C)C)S(=O)(=O)c2ccc(-c3ccccc3)cc2)C(O)[C@H](O)C1NC(C)=O` (single isomer, unassigned), the pIC50 in series [1] is 7.39; in series [2], 6.05. The compound `CC(=O)N[C@@H]1[C@@H](O)[C@H](O)[C@@H](CO)O[C@H]1NC(=S)NCCN([C@@H](C(=O)O)C(C)C)S(=O)(=O)c1ccc(-c2ccccc2)cc1` had a solubility in series [3] above 5 mM. The pIC50 in series [1] is 7.40; in series [2], 5.27. As for `CC(=O)OC[C@H]1O[C@@H](NC(=S)NCCN([C@@H](C(=O)O)C(C)C)S(=O)(=O)c2ccc(-c3ccccc3)cc2)[C@H](OC(C)=O)[C@@H](OC(C)=O)[C@@H]1OC(C)=O`, the negative-log IC50 (pIC50) is 7.72 in series [1] and 6.06 in series [2]. As to `CO[C@@H]1O[C@H](CN([C@@H](C(=O)O)C(C)C)S(=O)(=O)c2ccc(-c3ccccc3)cc2)[C@@H](O)[C@H](O)[C@H]1O`, the figures for the pIC50 in series [1] and in series [2] were 7.29 and 5.66, respectively.
